From PubChem
Tn7 DDE FP: inhibitors of Tn7 peptide binding to human fibrin DD(E) | AID 720508 | hit rate 0.13% among 370,000 | P02675 | FP displacement of FITC-Tn7 peptide from fibrin DD(E); 0% = median of compound wells per plate | inhibition, % at 8.3 µM;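 active means inhibition above the mean of compounds falling within the control limits plus 3 SD of them, cut at about 14% in these data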;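 further: 0% = plate median of compound wells and 100% = 10 µM Aha-Tn7 peptide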
Target sequence (P02675 whole entry, looked up): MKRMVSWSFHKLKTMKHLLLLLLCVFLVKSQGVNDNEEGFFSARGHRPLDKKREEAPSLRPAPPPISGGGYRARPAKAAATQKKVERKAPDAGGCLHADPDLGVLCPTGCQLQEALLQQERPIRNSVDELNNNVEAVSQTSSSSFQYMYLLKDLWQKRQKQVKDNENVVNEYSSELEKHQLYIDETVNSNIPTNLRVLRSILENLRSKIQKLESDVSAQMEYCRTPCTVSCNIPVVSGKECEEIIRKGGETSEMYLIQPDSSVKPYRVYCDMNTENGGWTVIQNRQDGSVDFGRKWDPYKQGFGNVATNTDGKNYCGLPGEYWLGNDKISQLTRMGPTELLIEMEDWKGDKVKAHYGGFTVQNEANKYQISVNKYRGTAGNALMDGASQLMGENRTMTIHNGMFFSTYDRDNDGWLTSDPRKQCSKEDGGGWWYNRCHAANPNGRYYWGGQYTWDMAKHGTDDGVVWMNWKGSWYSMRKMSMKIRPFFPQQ
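Assay system: Fibrin-DD(E) protein isolated from polymerized human fibrin clots; read-out basis: percent inhibition; medium: Tris/NaCl/CaCl2 buffer, pH 7.8; signal: FP measurement; incubation: 10 min plus 3 h, room temperature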
DDE Tn6 FP inh: inhibitors of Tn6 peptide binding to human fibrin DD(E); inhibition, % at 8.3 µM; P02675; Fibrin DD(E) TRITC-Tn6 fluorescence polarization displacement; hit rate 0.21% among 370,000;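 active means inhibition above a per-campaign cutoff: mean of compounds within control limits plus 3 SD, cut at about 15% in these data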;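 further: 0% = median of all compound wells on the plate and 100% = blocking peptide control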
aDG glyco up: alpha-DG glycosylation activation. Pro5-aDG cells, alpha-DG glycosylation AlphaScreen (IIH6); 0% Pro5, 100% B10-LARGE cell signal. activation, % at 10 µM. hit rate 0.22% among 360,000;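 active means activation of at least 8% versus controls, or a plate z-score of at least 8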;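 further: Pro5 are CHO cells carrying HIG-tagged alpha-DG that lacks glycosylation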
NRP1-CendR mod: NRP-1/CendR interaction modulation; hit rate 0.85% among 360,000; O14786; FAM-RPARPAR peptide binding to NRP-1, fluorescence polarization; inhibition, % at 25 µM;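 active means inhibition or corrected inhibition above about 18%, plus a signal ratio from 0.5 to 1.5, limit read from the data, passing the limit was not always enough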
* marks the source's active call; other numbers are inactive results; . = no result given. A selection: hits, their analogues and other compounds. The true share with any hit is near 1.3%.

SMILES	Tn7 DDE FP	DDE Tn6 FP inh	aDG glyco up	NRP1-CendR mod
c1ccc(OCCOCCOc2ccccc2)cc1	-5.1	-6.3	0.4	13.3
O=C(Nc1cccc(C(=O)N2CCOCC2)c1)c1ccc([N+](=O)[O-])cc1	-1.3	-1.2	-0.3	19.4*
Cn1ccnc1SCC(=O)Nc1ccc(Cl)cn1	1.4	-3.9	0.4	18.3*
Cc1cccc(C)c1OCCN1CCCC1	-1.9	-4.0	-0.2	27.6*
CCOC(=O)[C@]12CCC=C1N(Cc1ccco1)C(=O)[C@H](CC(=O)NCCCOC)C2	-5.5	1.3	0.0	-11.5
CC1=C/C(=C(/c2ccc(O)c(C)c2)c2ccccc2S(=O)(=O)O)C=CC1=O	5.1	-2.9	-0.3	9.0
O=C(Nc1ccc(Cl)cc1)c1cccc(S(=O)(=O)Nc2ccccn2)c1	4.2	-16.1	-0.3	14.6
COc1ccccc1C(=O)Nc1ccc(Oc2nnc(-c3ccc(C)cc3)c3ccccc23)cc1	-2.2	-9.3	0.8	-5.4
COc1cccc(N2[C@@H](CC(C)=O)c3ccccc3S2(=O)=O)c1	-3.7	7.4	-0.2	22.1*
CCOC(=O)C1Nc2ccccc2C2C(O)C(O)CC12 (configuration not stated)	2.2	-2.4	-0.7	27.4*
Cc1cc(C(=O)N2CCCC(N3CCN(c4cccc(Cl)c4)CC3)C2)nn1C (configuration not stated)	0.7	3.0	0.2	29.9*
O=[N+]([O-])c1cc([N+](=O)[O-])c2nonc2c1Nc1ccc(O)cc1	-2.9	17.9*	0.3	-27.2
CCOC(=O)C1(Cc2ccccc2)NC(c2ccccc2F)C2C(=O)N(CC)C(=O)C21 (configuration not stated)	2.7	-6.5	0.4	19.1*
COc1ccc(OC)c(C2(O)CSC(=Nc3cccnc3)N2Cc2ccco2)c1 (configuration not stated)	11.0	-1.8	0.1	-2.4
O=C(CSc1nnc(-c2ccc(Cl)cc2)n1C1CCCCC1)NN=Cc1c(O)ccc2ccccc12	-8.1	-1.0	.	.
CCOc1ccccc1-n1c(=S)sc2c(=O)n(-c3ccc(C)cc3)c(=S)[nH]c21	-2.1	10.8	-0.3	2.5
COC(=O)[C@]12C[C@H](CC(=O)NCc3ccccc3)C(=O)N(Cc3ccccc3)C1=C[C@H](C(C)(C)C)O[C@@H]2C	1.3	8.3	.	.
Cc1cc(C(=O)NN=Cc2cccc(O)c2)n[nH]1	5.6	5.9	.	.
CC1=C/C(=C(/c2cc(C)c(O)c(Br)c2)c2ccccc2S(=O)(=O)O)C=C(Br)C1=O	-3.3	11.4	-0.4	39.8*
CC(C)C[C@H](NC(=O)OC(C)(C)C)C(=O)N[C@@H](CO)[C@H](O)[C@@H]1C[C@@H]1C(=O)NC1CC1	3.4	4.9	-0.3	7.4
CC1(C)OC(=O)C2=C(CC(CCc3ccccc3)OC2c2cccc(C(F)(F)F)c2)O1 (configuration not stated)	1.7	-3.0	.	.
Nc1cc(-c2ccccc2)nn1Cc1ccccc1	7.6	2.5	-0.1	41.3*
OCC1COC(c2ccccc2)=N1 (configuration not stated)	4.6	-5.7	.	.
O=C(O)C1C(C(=O)Nc2ccc(Cl)cc2)C2C=CC1C21CC1 (configuration not stated)	-1.9	-10.0	0.0	28.4*
COc1ccc(S(=O)(=O)NC(C)C(=O)NC2CC2)cc1C (configuration not stated)	-1.6	-3.9	0.0	28.2*
SMILES	Tn7 DDE FP	DDE Tn6 FP inh	aDG glyco up	NRP1-CendR mod
Cc1ccc(O)c(NC(=O)CSc2n[nH]c(C)c2[N+](=O)[O-])c1	3.0	-0.9	-0.1	0.2
Cc1c(S(=O)(=O)N2CCCC(C(=O)O)C2)cnn1C (configuration not stated)	-0.1	-1.9	-0.3	21.8*
CC1=C(C(=O)NCc2ccc(Cl)cc2)C2(CCC(C)CC2)OC1=O (configuration not stated)	1.8	-0.5	0.0	37.1*
COC(=O)n1c(=O)oc2ccccc21	-10.6	3.6	-0.1	26.4*
CCOc1cnn(Cc2ccccc2)c(=O)c1SCc1ccccc1	2.1	5.5	0.0	28.3*
S=C(SCc1nc(-c2ccc(Cl)cc2)no1)N1CCSCC1	-4.0	-3.1	.	.
CCOc1ccc(NC(=O)NNC(=O)c2ccc3ccccc3c2O)cc1	5.1	2.4	0.0	25.5*
O=C(N1CCOCC1)N1CC[C@H]2[C@H](CCCN2Cc2ccccc2)C1	4.1	8.7	.	.
CC1CC(C)CN(CCCSc2ccccc2)C1 (configuration not stated)	-4.3	-0.6	0.0	29.5*
COc1cc(OC)cc(C(=O)NCCN2C(=O)C3C4C=CC(C4)C3C2=O)c1 (configuration not stated)	4.0	2.3	.	.
Cc1ccc(C(=O)NNC(=O)CSc2nnc(C(C)C)n2C)cc1	-3.3	5.6	0.0	19.6*
CCCC(=O)OC[C@H]1CN([C@H](C)c2ccccc2)S(=O)(=O)c2c(F)cccc2O1	-3.5	-8.8	.	.
C/C(=N\N=c1/sc2ccccc2n1C)c1ccccn1	3.5	-3.6	0.0	26.5*
CCOC(=O)N1CCN(S(=O)(=O)c2ccc(C(=O)Nc3sc4c(c3C(=O)OC)CCN(C)C4)cc2)CC1	-8.6	-4.7	0.4	-3.6
CCOc1ccccc1C1CC(=O)NC2=C1C(=O)CC(C)(C)C2 (configuration not stated)	-1.7	6.9	0.1	25.7*
O=C(/C=C/c1ccccc1)NC1CC2CCC1C2 (configuration not stated)	4.5	8.6	0.0	3.9
Cc1nn(-c2ccccc2)cc1/C=N/NC(N)=S	-1.2	-11.9	0.3	-3.6
COC(=O)c1ccc(CNC(=O)COC(=O)/C=C/c2cccc(OC)c2)cc1	-7.9	-3.9	-0.5	5.9
NC(=O)C1CCN(c2nc(-c3ccccc3N)cs2)CC1	-4.9	-4.1	-0.2	24.4*
Cc1ccc(NC(=O)COc2ccc(N(C)C(=O)C(C)(C)C)cc2)cc1S(=O)(=O)N1CCCCC1	-3.3	-8.4	4.6*	-9.2
CCS(=O)(=O)N1CCN(C(=O)c2ccc3nc(C)c(N(C)C(=O)CCc4ccccc4)n3c2)CC1	-3.4	-2.1	-0.4	-11.5
CSc1ccccc1NC(=O)CSc1n[nH]c(C)c1[N+](=O)[O-]	2.4	5.5	0.1	27.0*
COc1cccc(C=NNc2ccc([N+](=O)[O-])cn2)c1OC	6.6	-5.2	0.7	-23.6
O=C(OCc1ccccc1)N1C=CC2CC1c1c(Cl)cccc12 (configuration not stated)	10.9	1.9	0.2	5.7
CC1(C)CC(=O)N(CC(=O)N2CCN(c3cccc(Cl)c3Cl)CC2)c2ccccc2S1(=O)=O	4.9	5.1	.	.
CCOc1ccc(CCN2C(=S)N([C@@H](Cc3ccccc3)CN3CCC[C@@H]3CN3C(=S)NC[C@@H]3Cc3ccc(O)cc3)C[C@@H]2CC(C)C)cc1	-3.3	-5.6	0.6	18.6*
Cc1ccccc1NC(=O)NC(N)=O	7.9	4.9	0.7	2.6
O=C(Cc1ccc([N+](=O)[O-])cc1)N/N=C/c1ccc([N+](=O)[O-])o1	-2.0	-7.2	10.2*	-8.0
O=C(O)CCSc1nnc(COc2cccc3cccnc23)n1-c1ccccc1	3.0	1.1	0.2	25.6*
CCOC(=O)/C=C1\NC(=O)CS1	-9.5	-4.5	-0.1	28.1*
